Measurements: ChEMBL document CHEMBL4699517 (Bioorg Med Chem Lett, 2020)
Calls of active or inactive are those of the source. The calls are words filed in the database; no cut-off is given here.

Columns and labels:
[1] = Toxicity in NOD/SCID mouse assessed as animal survival at 10 mg/kg, ip dosed 3 times per week and measured after 24 days of treatment; assay type: organism-based; details: in vivo, time 24 day
[2] = target: Phosphatidylinositol 4,5-bisphosphate 3-kinase catalytic subunit gamma isoform (Homo sapiens) (UniProt P48736); experiment: Inhibition of PI3Kgamma in human LCL-1 cells assessed as inhibition of cell viability at 100 nM after 72 hrs by CellTiter-Glo luminescent assay; assay type: cell-based
Sequence of Phosphatidylinositol 4,5-bisphosphate 3-kinase catalytic subunit gamma isoform (Homo sapiens) (P48736 whole entry, looked up, canonical isoform): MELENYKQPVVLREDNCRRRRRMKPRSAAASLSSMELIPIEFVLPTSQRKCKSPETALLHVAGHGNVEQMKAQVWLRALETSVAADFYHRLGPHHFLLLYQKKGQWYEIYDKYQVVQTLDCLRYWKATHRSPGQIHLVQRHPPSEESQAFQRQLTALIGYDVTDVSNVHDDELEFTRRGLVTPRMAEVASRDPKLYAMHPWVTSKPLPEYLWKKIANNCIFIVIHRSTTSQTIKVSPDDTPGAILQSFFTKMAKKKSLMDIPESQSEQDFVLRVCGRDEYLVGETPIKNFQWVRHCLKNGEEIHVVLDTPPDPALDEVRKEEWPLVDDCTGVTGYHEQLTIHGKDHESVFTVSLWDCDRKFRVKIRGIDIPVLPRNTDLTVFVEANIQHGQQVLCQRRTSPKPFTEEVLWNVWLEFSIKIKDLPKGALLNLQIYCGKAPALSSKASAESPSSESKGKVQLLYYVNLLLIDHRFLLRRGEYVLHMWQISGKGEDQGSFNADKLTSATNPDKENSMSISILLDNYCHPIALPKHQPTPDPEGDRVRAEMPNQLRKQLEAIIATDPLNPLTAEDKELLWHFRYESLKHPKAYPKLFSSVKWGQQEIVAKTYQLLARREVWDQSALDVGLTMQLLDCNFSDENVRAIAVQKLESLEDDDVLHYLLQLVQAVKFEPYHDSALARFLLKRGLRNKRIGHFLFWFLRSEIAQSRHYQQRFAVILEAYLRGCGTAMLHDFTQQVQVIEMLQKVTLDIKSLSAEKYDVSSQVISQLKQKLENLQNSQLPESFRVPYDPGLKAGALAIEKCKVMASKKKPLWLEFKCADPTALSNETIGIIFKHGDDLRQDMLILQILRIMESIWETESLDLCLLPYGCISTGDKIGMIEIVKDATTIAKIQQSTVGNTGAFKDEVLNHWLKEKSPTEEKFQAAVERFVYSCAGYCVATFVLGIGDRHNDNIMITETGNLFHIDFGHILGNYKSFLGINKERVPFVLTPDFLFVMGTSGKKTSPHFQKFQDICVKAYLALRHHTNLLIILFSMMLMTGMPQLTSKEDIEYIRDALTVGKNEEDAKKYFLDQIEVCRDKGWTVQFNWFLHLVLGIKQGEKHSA

[3] = target: Phosphatidylinositol 4,5-bisphosphate 3-kinase catalytic subunit gamma isoform (Homo sapiens) (UniProt P48736); experiment: Inhibition of PI3Kgamma in human RPMI-8226 cells assessed as inhibition of cell viability at 100 nM after 72 hrs by CellTiter-Glo luminescent assay; assay type: cell-based
[4] = target: Phosphatidylinositol 4,5-bisphosphate 3-kinase catalytic subunit gamma isoform (Homo sapiens) (UniProt P48736); experiment: Inhibition of PI3Kgamma in human MOLT-4 cells assessed as inhibition of cell viability at 100 nM after 72 hrs by CellTiter-Glo luminescent assay; assay type: cell-based
[5] = Toxicity in NOD/SCID mouse assessed as animal death rate at 5 mg/kg, ip dosed 3 times per week and measured after 24 days of treatment; assay type: organism-based; details: in vivo, time 24 day, read-out: Activity
Outline: (§1)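 Six-week-old male NOD/SCID mice, 4 per group, received 5 mg/kg IP every other day, three times per week. Animals were monitored throughout dosing and euthanized after 24 days of treatment. Survival over the dosing period was plotted as a survival curve.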

[6] = target: Phosphatidylinositol 4,5-bisphosphate 3-kinase catalytic subunit gamma isoform (Homo sapiens) (UniProt P48736); experiment: Inhibition of PI3Kgamma in human SUDHL-10 cells assessed as inhibition of cell viability at 100 nM after 72 hrs by CellTiter-Glo luminescent assay; assay type: cell-based; details: SU-DHL-10
[7] = target: Phosphatidylinositol 4,5-bisphosphate 3-kinase catalytic subunit gamma isoform (Homo sapiens) (UniProt P48736); experiment: Inhibition of PI3Kgamma in human SUDHL-6 cells assessed as inhibition of cell viability at 100 nM after 72 hrs by CellTiter-Glo luminescent assay; assay type: cell-based; details: SU-DHL-6
[8] = target: Phosphatidylinositol 4,5-bisphosphate 3-kinase catalytic subunit gamma isoform (Homo sapiens) (UniProt P48736); experiment: Inhibition of PI3Kgamma in human Raji cells assessed as inhibition of cell viability at 100 nM after 72 hrs by CellTiter-Glo luminescence assay; assay type: cell-based
[9] = Toxicity in NOD/SCID mouse assessed as animal survival at 5 mg/kg, ip dosed 3 times per week and measured after 24 days of treatment; assay type: organism-based; details: in vivo, time 24 day; outline: as §1
[10] = Toxicity in NOD/SCID mouse assessed as animal survival at 5 to 10 mg/kg, ip dosed 3 times per week and measured at >3 weeks of treatment; assay type: organism-based; details: in vivo, 504 h, dose 5-10 mg/kg

Compound	survival at 576 h [1] [%]	inhibition [2]	inhibition [3]	inhibition [4]	mortality at 576 h [5] [%]	inhibition [6]	inhibition [7]	inhibition [8]	survival at 576 h [9] [%]	Activity [10]
COC(=O)[C@@]12OC[C@]34[C@H]([C@@H](O)[C@@H]1O)[C@@]1(C)CC(=O)C(O)=C(C)[C@@H]1C[C@H]3OC(=O)[C@H](OC(=O)C=C(C)C)[C@@H]24	25	Active	Active	Active	25	Active	Active	Active	75	–
COC(=O)[C@@]12OC[C@]34[C@H]([C@@H](O)[C@@H]1O)[C@@]1(C)CC(=O)C(OC(=O)C[C@H](C)N)=C(C)[C@@H]1C[C@H]3OC(=O)[C@H](OC(=O)C=C(C)C)[C@@H]24	–	–	–	–	–	–	–	Active	100	Non-Toxic
COC(=O)[C@@]12OC[C@]34[C@H]([C@@H](O)[C@@H]1O)[C@@]1(C)CC(=O)C(OC(=O)CNC(=O)OC(C)(C)C)=C(C)[C@@H]1C[C@H]3OC(=O)[C@H](OC(=O)C=C(C)C)[C@@H]24	0	–	–	–	–	–	–	Active	50	–
COC(=O)[C@@]12OC[C@]34[C@H]([C@@H](O)[C@@H]1O)[C@@]1(C)CC(=O)C(OC(=O)CNC(=O)CN)=C(C)[C@@H]1C[C@H]3OC(=O)[C@H](OC(=O)C=C(C)C)[C@@H]24	–	Active	Active	Active	–	Active	Active	Active	–	–
